Test results taken from paper PMC2872922 (Journal of medicinal chemistry, 2010).

Assays:
[1] = target: tau40-promoted MT-polymerization (tubulin) (Homo sapiens, UniProt P10636); assay: MT-assembly; format: biochemical; conditions: 50 μM compound, 30 μM tubulin, 20 μM tau40
Summary of the method: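 Wild-type full-length human tau40 (2N4R) was preincubated with test compound for 120 min at room temperature in RAB (100 mM MES pH 6.9, 1 mM […], 0.5 mM MgSO4). Bovine brain tubulin and GTP were then added. Final concentrations were 30 μM tubulin, 20 μM tau, 50 μM compound and 2 mM GTP, with a DMSO control. Polymerisation was followed at 37 °C by A340 every minute for 45 min.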

[2] = target: K18 tau fragment bearing the P301L mutation (K18PL) (Homo sapiens, UniProt P10636, P618L); assay: Heparin-induced tau K18PL fibrillization assay monitored by thioflavine-T; format: biochemical
[3] = Brain and plasma levels 1 h after i.p. administration; format: in vivo; conditions: female, B6C3F1, mouse, brain, ip, 5 mg/kg, Brain level, mice, 5 mg/kg i.p.
Summary of the method: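 Two-month-old female B6C3F1 mice, three per compound, given test compound 5 mg/kg i.p. and sampled at 1 h. Brain hemispheres were homogenised in 10 mM ammonium acetate pH 5.7 (1:2 w/v), and plasma was collected on EDTA. Samples were acetonitrile-extracted and quantified by LC-MS/MS (MRM, positive ESI) against spiked brain/plasma standards (4–4000 ng/mL) using a 1/x-weighted linear fit and triplicate injections.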

[4] = Brain and plasma levels after oral administration; format: in vivo; conditions: mice, oral gavage 5 mg/Kg
Summary of the method: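 Female B6C3F1 mice, two months old, were dosed with test compound at 5 mg/kg by oral gavage. Brain homogenate (10 mM ammonium acetate pH 5.7, 1:2 w/v) and EDTA plasma were extracted with acetonitrile. Levels were measured by LC-MS/MS with MRM detection, quantified from matrix-matched standard curves (4–4000 ng/mL) by 1/x-weighted linear regression on the mean of triplicate injections.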

[5] = Phase 2 study, 321 patients with mild or moderate AD; cited from earlier work

Chain of tau40-promoted MT-polymerization (tubulin) (P10636 1-441 isoform P10636-8): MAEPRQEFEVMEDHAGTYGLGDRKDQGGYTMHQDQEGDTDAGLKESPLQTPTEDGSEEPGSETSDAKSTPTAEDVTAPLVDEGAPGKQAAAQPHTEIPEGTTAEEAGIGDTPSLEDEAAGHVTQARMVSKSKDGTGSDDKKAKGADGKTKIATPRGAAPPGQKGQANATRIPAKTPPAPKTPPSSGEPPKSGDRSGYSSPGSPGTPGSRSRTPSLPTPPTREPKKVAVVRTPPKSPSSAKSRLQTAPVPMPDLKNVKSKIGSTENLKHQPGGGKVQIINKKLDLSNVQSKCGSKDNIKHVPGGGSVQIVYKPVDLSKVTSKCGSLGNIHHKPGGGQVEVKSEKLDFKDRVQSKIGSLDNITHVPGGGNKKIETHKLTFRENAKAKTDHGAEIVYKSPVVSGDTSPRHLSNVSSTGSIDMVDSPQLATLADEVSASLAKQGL
Chain of K18 tau fragment bearing the P301L mutation (K18PL) (P10636 561-689 P618L): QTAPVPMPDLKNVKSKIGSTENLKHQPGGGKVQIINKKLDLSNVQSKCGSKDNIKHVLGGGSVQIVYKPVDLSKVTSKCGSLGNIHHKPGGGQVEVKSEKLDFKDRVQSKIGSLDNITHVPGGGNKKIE

SMILES	IC50 [2] [µM]	other results
CCOC(=O)c1nn(-c2ccc(Cl)cc2)c(=O)c2c(N)scc12 [Compound 8, Ethyl 5-amino-3-(4-chlorophenyl)-4-oxo-3,4-dihydrothieno[3,4-d]pyridazine-1-carboxylate]	3.8 ± 1.6	Interference with the normal MT-stabilizing function of tau [1]: did not appear to interfere
CC(C)OC(=O)c1nn(-c2ccc(Cl)cc2)c(=O)c2c(N)scc12 [Compound 10, Isopropyl 5-amino-3-(4-chlorophenyl)-4-oxo-3,4-dihydrothieno[3,4-d]pyridazine-1-carboxylate]	1.6 ± 1.1	Interference with the normal MT-stabilizing function of tau [1]: did not appear to interfere
Nc1scc2c(C(=O)O)nn(-c3ccc(Cl)cc3)c(=O)c12 [Compound 11, 5-Amino-3-(4-chlorophenyl)-4-oxo-3,4-dihydrothieno[3,4-d]pyridazine-1-carboxylic acid]	5.4 ± 2.3	Interference with the normal MT-stabilizing function of tau [1]: did not appear to interfere
CNC(=O)c1nn(-c2ccc(Cl)cc2)c(=O)c2c(N)scc12 [Compound 13, 5-Amino-3-(4-chlorophenyl)-N-methyl-4-oxo-3,4-dihydrothieno[3,4-d]pyridazine-1-carboxamide]	21.7 ± 16	
CCNC(=O)c1nn(-c2ccc(Cl)cc2)c(=O)c2c(N)scc12 [Compound 14, 5-Amino-3-(4-chlorophenyl)-N-ethyl-4-oxo-3,4-dihydrothieno[3,4-d]pyridazine-1-carboxamide]	6.9 ± 3.4	concentration at 1 h [3]: > 800 ng/g
CC(C)NC(=O)c1nn(-c2ccc(Cl)cc2)c(=O)c2c(N)scc12 [Compound 15, 5-Amino-3-(4-chlorophenyl)-N-isopropyl-4-oxo-3,4-dihydrothieno[3,4-d]pyridazine-1-carboxamide]	5.9 ± 4.7	concentration at 1 h [3]: > 800 ng/g; Brain concentration after oral administration [4]: significant concentrations
Nc1scc2c(C(=O)NC3CC3)nn(-c3ccc(Cl)cc3)c(=O)c12 [Compound 16, 5-Amino-3-(4-chlorophenyl)-N-cyclopropyl-4-oxo-3,4-dihydrothieno[3,4-d]pyridazine-1-carboxamide]	8.1 ± 5.7	concentration at 1 h [3]: > 800 ng/g; Brain concentration after oral administration [4]: significant concentrations
CN(C)C(=O)c1nn(-c2ccc(Cl)cc2)c(=O)c2c(N)scc12 [Compound 17, 5-Amino-3-(4-chlorophenyl)-N,N-dimethyl-4-oxo-3,4-dihydrothieno[3,4-d]pyridazine-1-carboxamide]	20.5 ± 13.6	
CCN(C)C(=O)c1nn(-c2ccc(Cl)cc2)c(=O)c2c(N)scc12 [Compound 18, 5-Amino-3-(4-chlorophenyl)-N-ethyl-N-methyl-4-oxo-3,4-dihydrothieno[3,4-d]pyridazine-1-carboxamide]	32 ± 4.1	
CC(C)NC(=O)c1nn(-c2ccc(Br)cc2)c(=O)c2c(N)scc12 [Compound 19, 5-Amino-3-(4-bromophenyl)-N-isopropyl-4-oxo-3,4-dihydrothieno[3,4-d]pyridazine-1-carboxamide]	3.1 ± 0.6	
CN(C)c1ccc2nc3ccc(=[N+](C)C)cc-3sc2c1 [methylene blue]		Cognitive decline compared to placebo [5]: significant reduction in cognitive decline
